Reference: ChEMBL document CHEMBL2176962, “Repositioning HIV-1 integrase inhibitors for cancer therapeutics: 1,6-naphthyridine-7-carboxamide as a promising scaffold with drug-like properties” (J Med Chem, 2012)
Calls of active or inactive are those of the source. The rule behind the calls is not given here.

Legend:
[1] = target: T1, Human immunodeficiency virus type 1 integrase (Human immunodeficiency virus 1, UniProt Q7ZJM1); test: Inhibition of HIV1 integrase strand transfer activity using [32P]-labeled linear oligonucleotide substrate
T1 sequence (Q7ZJM1 whole entry): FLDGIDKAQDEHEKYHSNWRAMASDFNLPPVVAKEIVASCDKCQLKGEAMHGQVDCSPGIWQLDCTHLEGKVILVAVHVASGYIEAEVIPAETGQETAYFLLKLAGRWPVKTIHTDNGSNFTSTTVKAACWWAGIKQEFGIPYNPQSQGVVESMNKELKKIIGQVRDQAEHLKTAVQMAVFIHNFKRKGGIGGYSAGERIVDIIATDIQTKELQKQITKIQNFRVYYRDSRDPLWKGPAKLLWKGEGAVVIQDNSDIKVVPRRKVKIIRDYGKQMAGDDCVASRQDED

[2] = tested on: Human immunodeficiency virus 1; test: Antiviral activity against HIV1 3B infected in human C8166 cells assessed as reduction in virus-induced cytopathogenicity measured after 3 days by syncytium reduction assay; format: functional, organism-based; details: Human immunodeficiency virus 1, 3B, C8166, 72 h
Summary of the method: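 C8166 cells (4 × 10⁵ mL⁻¹), grown in RPMI-1640 with 10% heat-inactivated FCS and kept in log phase, infected with HIV-1 IIIB at MOI 0.06 in the presence of serial compound dilutions. AZT served as positive control. After 3 days, syncytia were counted by inverted microscope. EC50 was derived from percent inhibition of syncytium number relative to infected control.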

[3] = target: T1, Human immunodeficiency virus type 1 integrase; test: Inhibition of HIV1 integrase 3'-processing activity using [32P]-labeled linear oligonucleotide substrate
[4] = Therapeutic index, ratio of CC50 for human C8166 cells to EC50 for HIV1 3B; format: cell-based; details: read-out: Ratio CC50/EC50
Summary of the method: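 Therapeutic index was calculated as the C8166 MTT CC50 divided by the HIV-1 IIIB syncytium-reduction EC50.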

HCT-116 [5] = test: Cytotoxicity against p53 expressing human HCT116 cells incubated for 72 hrs by MTT assay; format: functional, cell-based; details: HCT-116, 72 h
Summary of the method: (§1)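 Cells were kept in DMEM (MDA-MB-435, MCF7, LNCaP) or RPMI (HT29, HCT116) with 10% heat-inactivated FBS and 2 mM L-glutamine, subconfluent and in exponential growth. They were seeded, allowed to adhere overnight, then exposed continuously to compound (10 mM DMSO stock) for 72 h. MTT was added to 0.3 mg/mL final for 3–4 h at 37 °C, formazan was dissolved in DMSO, and absorbance was read at 570 nm. Runs were in triplicate; IC50 came from log concentration versus percent cell kill.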

MDA-MB-435 [6] = test: Cytotoxicity against human MDA-MB-435 cells incubated for 72 hrs by MTT assay; format: functional, cell-based; details: MDA-MB-435, 72 h; summary of the method: as §1
HCT-116 [7] = test: Cytotoxicity against p53 deficient human HCT116 cells incubated for 72 hrs by MTT assay; format: functional, cell-based; details: HCT-116, 72 h; summary of the method: as §1
[8] = Toxicity against human C8166 cells incubated for 72 hrs by MTT assay; format: cell-based
Summary of the method: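 C8166 cells were seeded with serial compound dilutions in triplicate and incubated at 37 °C, 5% CO2 for 72 h. MTT (5 mg/mL in PBS) was added for 4 h, and formazan was dissolved in 50% DMF-20% SDS. Absorbance was read at 595/630 nm. CC50 was taken from the dose-response curve.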

LNCaP = test: Cytotoxicity against human LNCAP cells incubated for 72 hrs by MTT assay; format: functional, cell-based; summary of the method: as §1
HT-29 = test: Cytotoxicity against human HT-29 cells incubated for 72 hrs by MTT assay; format: functional, cell-based; details: HT-29, 72 h; summary of the method: as §1
SK-BR-3 = test: Cytotoxicity against human SKBR3 cells incubated for 72 hrs by MTT assay; format: functional, cell-based; details: SK-BR-3, 72 h
MCF7 = test: Cytotoxicity against human MCF7 cells incubated for 72 hrs by MTT assay; format: functional, cell-based; details: MCF7, 72 h; summary of the method: as §1
[9] = target: Proto-oncogene tyrosine-protein kinase Src (Homo sapiens) (UniProt P12931); test: Inhibition of SRC at 10 uM incubated for 60 mins using poly(Glu,Tyr)4:1 substrate and 10 uM ATP by ELISA
Chain of Proto-oncogene tyrosine-protein kinase Src (Homo sapiens) (P12931 2-536 limits assumed): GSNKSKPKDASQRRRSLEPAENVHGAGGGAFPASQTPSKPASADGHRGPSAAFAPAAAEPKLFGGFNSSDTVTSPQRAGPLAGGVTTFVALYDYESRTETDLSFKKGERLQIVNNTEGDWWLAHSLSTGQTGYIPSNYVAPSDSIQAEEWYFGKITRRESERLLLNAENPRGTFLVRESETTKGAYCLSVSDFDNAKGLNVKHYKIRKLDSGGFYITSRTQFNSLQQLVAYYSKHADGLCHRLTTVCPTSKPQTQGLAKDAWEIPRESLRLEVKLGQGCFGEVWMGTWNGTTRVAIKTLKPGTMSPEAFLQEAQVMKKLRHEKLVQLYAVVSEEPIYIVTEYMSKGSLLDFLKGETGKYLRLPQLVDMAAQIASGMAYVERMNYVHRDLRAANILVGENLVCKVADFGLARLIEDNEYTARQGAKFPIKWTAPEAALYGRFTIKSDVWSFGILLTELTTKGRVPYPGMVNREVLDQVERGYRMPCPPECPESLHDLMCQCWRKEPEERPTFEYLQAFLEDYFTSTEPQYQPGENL
Summary of the method: (§2)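 ELISA with Poly(Glu,Tyr)4:1 (20 μg/mL) precoated as substrate and 10 μM ATP, in 50 mM HEPES pH 7.4, 20 mM MgCl2, 0.1 mM MnCl2, 0.2 mM Na3VO4, 1 mM DTT. Compound was tested at 10 μM, in duplicate. Kinase reaction ran 60 min at 37 °C. Phosphotyrosine was detected with PY99 and HRP anti-mouse IgG, developed with o-phenylenediamine/H2O2, stopped with H2SO4 and read at 492 nm. Inhibition = [1 − A492 treated/A492 control] × 100%. References: lapatinib (ErbB2) and PP2 (Src), each at 10 μM.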

[10] = target: Vascular endothelial growth factor receptor 2 (Homo sapiens) (UniProt P35968); details: at 10 µM
Chain of Vascular endothelial growth factor receptor 2 (Homo sapiens) (P35968 whole entry): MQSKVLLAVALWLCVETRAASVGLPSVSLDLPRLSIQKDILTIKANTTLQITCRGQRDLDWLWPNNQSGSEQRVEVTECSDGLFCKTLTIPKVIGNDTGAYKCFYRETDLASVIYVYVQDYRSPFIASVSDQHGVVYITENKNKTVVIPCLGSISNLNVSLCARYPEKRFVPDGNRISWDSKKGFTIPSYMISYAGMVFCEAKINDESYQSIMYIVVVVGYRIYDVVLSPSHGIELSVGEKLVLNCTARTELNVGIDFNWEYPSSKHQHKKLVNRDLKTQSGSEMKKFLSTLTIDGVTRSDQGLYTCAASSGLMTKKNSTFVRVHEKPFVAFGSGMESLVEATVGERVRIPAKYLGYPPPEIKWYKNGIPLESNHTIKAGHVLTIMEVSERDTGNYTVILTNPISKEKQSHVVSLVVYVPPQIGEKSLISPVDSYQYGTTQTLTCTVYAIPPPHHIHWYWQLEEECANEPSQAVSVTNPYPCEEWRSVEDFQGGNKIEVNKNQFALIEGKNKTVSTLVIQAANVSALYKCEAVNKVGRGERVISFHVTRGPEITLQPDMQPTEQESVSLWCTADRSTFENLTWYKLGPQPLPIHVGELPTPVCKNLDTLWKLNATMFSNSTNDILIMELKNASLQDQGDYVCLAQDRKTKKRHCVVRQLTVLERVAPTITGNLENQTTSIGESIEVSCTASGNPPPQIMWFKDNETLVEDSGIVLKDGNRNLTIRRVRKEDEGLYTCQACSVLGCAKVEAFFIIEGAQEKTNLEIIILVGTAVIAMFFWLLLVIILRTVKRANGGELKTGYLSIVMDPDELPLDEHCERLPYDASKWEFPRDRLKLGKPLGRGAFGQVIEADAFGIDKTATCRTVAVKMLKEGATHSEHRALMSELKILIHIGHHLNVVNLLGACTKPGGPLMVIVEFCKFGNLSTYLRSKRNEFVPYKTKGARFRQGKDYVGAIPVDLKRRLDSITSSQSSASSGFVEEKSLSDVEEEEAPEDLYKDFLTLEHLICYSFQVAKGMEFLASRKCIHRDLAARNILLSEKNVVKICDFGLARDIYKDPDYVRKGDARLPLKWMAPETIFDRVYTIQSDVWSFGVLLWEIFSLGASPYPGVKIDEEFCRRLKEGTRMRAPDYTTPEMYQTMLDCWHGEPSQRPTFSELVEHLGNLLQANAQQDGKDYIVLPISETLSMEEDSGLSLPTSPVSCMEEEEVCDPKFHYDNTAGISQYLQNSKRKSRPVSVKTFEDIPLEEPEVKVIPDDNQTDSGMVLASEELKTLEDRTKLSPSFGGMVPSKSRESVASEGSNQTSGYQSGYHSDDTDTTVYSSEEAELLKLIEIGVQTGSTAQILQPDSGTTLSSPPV

[11] = target: Receptor tyrosine-protein kinase erbB-2 (Homo sapiens) (UniProt P04626); test: Inhibition of ErbB2 at 10 uM incubated for 60 mins using poly(Glu,Tyr)4:1 substrate and 10 uM ATP by ELISA; summary of the method: as §2
Chain of Receptor tyrosine-protein kinase erbB-2 (Homo sapiens) (P04626 whole entry): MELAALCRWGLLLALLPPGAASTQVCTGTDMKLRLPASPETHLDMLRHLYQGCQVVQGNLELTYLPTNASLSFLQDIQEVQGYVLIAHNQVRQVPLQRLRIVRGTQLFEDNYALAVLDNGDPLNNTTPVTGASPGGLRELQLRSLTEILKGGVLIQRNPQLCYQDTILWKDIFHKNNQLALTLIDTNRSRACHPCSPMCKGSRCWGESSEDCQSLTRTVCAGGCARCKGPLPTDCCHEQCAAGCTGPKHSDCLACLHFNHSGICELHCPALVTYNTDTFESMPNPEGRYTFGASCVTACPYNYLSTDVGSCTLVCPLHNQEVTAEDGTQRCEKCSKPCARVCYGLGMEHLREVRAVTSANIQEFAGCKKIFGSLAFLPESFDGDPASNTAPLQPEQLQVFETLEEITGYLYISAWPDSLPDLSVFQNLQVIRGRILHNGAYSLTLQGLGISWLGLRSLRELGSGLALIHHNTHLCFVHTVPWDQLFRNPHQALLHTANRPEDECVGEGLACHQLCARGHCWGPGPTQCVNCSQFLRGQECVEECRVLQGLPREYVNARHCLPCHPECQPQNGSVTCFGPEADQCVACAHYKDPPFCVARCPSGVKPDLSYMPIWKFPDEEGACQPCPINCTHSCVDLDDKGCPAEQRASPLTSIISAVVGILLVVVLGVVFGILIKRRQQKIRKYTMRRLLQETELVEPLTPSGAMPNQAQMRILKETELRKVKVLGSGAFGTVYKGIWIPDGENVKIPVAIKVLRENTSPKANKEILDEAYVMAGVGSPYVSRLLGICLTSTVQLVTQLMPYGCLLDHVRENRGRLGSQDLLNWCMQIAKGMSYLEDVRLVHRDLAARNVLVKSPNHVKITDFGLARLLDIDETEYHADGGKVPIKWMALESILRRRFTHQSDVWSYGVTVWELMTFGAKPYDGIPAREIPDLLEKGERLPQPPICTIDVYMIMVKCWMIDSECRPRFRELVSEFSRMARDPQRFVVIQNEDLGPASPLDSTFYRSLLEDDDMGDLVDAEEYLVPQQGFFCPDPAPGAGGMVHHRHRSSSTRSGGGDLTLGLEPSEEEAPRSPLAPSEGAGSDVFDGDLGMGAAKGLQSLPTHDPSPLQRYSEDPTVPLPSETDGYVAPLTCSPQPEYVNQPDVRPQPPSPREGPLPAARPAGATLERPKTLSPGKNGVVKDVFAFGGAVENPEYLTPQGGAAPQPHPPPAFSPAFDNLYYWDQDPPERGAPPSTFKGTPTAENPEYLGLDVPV

MDA-MB-435 [12] = test: Inhibition of colony formation in human MDA-MB-435 cells at 10 uM treated continuously for 7 days by crystal violet staining based colony formation assay; format: functional, cell-based
Summary of the method: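 MDA-MB-435 cells (500 per well) were adhered overnight and treated with compound at 10 μM, or across a dose range. The methods describe a 24 h treatment, then PBS washing and 7–10 days regrowth; the figure legend describes continuous 7-day treatment. Colonies were fixed and stained with 2% crystal violet containing 1% glutaraldehyde, then imaged.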

SMILES | IC50 [1] | EC50 [2] | IC50 [3] | selectivity ratio [4] | IC50 (HCT-116 [5]) | IC50 (MDA-MB-435 [6]) | IC50 (HCT-116 [7]) | CC50 at 72 h [8] | IC50 (LNCaP) | IC50 (HT-29) | IC50 (SK-BR-3) | IC50 (MCF7) | inhibition [9] | inhibition [10] | inhibition [11] | inhibition (MDA-MB-435 [12])
O=C(NCc1ccc(F)cc1)c1nc(Br)c2cccnc2c1NCCO | 69 µM | 48.9 µM | > 100 µM | 4.8 | > 20 µM | > 20 µM | > 20 µM | 232 µM |  |  |  |  |  |  |  | 
O=C(NCc1ccc(F)cc1)c1nc(Br)c2cccnc2c1N1CCNCC1 |  |  |  |  | > 10 µM | 8 µM | > 10 µM |  | 4.5 µM | 10 µM | 6 µM | 7 µM | 29% | 4% |  | 
O=C(NCc1ccc(F)cc1)c1nc(NCCO)c2cccnc2c1O | 0.3 µM | 0.029 µM | 9.5 µM | 3140 |  | > 20 µM |  | 91 µM |  |  |  |  |  |  |  | 
NCCCNc1c(C(=O)NCc2ccc(F)cc2)ncc2cccnc12 |  |  |  |  | > 10 µM | 16 µM | > 10 µM |  | > 10 µM | > 10 µM | > 10 µM | > 10 µM | 15% | 10% |  | 
O=C(NCc1ccc(F)cc1)c1nc(N2CCCCS2(=O)=O)c2cccnc2c1O | 0.3 µM | 0.005 µM | 11 µM | 26400 | 2 µM | 6 µM | 2 µM | 132 µM |  |  |  | 2 µM | 13% |  | 8% | 
O=CNCCCCCCNc1nc(C(=O)NCc2ccc(F)cc2)c(O)c2ncccc12 | 0.2 µM | 0.027 µM | 6 µM | 7370 | 4 µM | 16 µM | 6 µM | 199 µM |  |  |  | 19 µM | 23% |  | 11% | 
C[C@H](CO)Nc1nc(C(=O)NCc2ccc(F)cc2)c(O)c2ncccc12 | 0.2 µM | 0.052 µM | 6.9 µM | 1330 |  | > 20 µM |  | 69 µM |  |  |  |  |  |  |  | 
CN(C)CCCNc1c(C(=O)NCc2ccc(F)cc2)nc(Br)c2cccnc12 |  |  |  |  | > 10 µM | 7 µM | > 10 µM |  | 8 µM | 6 µM | 1 µM | 7 µM | 17% | 0% |  | 
NCCCCCCNc1c(C(=O)NCc2ccc(F)cc2)nc(Br)c2cccnc12 |  |  |  |  | 7 µM | 6 µM | > 10 µM |  | 8 µM | 5 µM | 3 µM | 2 µM | 18% | 0% |  | Active
CS(=O)(=O)Oc1c(C(=O)NCc2ccc(F)cc2)nc(Br)c2cccnc12 | 13 µM | 11.8 µM | > 111 µM | 4 | > 20 µM | > 20 µM | > 20 µM | 48 µM |  |  |  |  |  |  |  | 
Cc1ccc(S(=O)(=O)Oc2c(C(=O)NCc3ccc(F)cc3)nc(Br)c3cccnc23)cc1 | 31 µM | 5.01 µM | > 111 µM | 6.2 | > 20 µM | > 20 µM | > 20 µM | 31 µM |  |  |  |  |  |  |  | 
Nc1ccc(Nc2c(C(=O)NCc3ccc(F)cc3)nc(Br)c3cccnc23)cc1 |  |  |  |  | 10 µM | 7 µM | 7 µM |  | 7 µM | > 10 µM | 4 µM | 4 µM | 7% | 8% | 1% | 
CS(=O)(=O)NCCCN(c1nc(C(=O)NCc2ccc(F)cc2)c(O)c2ncccc12)S(C)(=O)=O | 0.7 µM | 0.003 µM | 34 µM | 21300 | 15 µM | > 20 µM | 7 µM | 64 µM |  |  |  | > 20 µM |  |  |  | 
C[C@@H](CO)Nc1nc(C(=O)NCc2ccc(F)cc2)c(O)c2ncccc12 | 0.3 µM | 0.023 µM | 7.8 µM | 4650 |  | > 20 µM |  | 107 µM |  |  |  |  |  |  |  | 
O=C(NCc1ccc(F)cc1)c1nc(Br)c2cccnc2c1NC1CCNCC1 |  |  |  |  | 9.2 µM | 7 µM | 6 µM |  | 6 µM | 4 µM | 1 µM | 3 µM | 9% | 0% | 1% | Active
CS(=O)(=O)NCCCCCCN(c1nc(C(=O)NCc2ccc(F)cc2)c(O)c2ncccc12)S(C)(=O)=O | 0.7 µM | 0.002 µM | 11 µM | 18500 | 3 µM | 20 µM | 4 µM | 37 µM |  |  |  | 7 µM |  |  |  | 
O=C(NCc1ccc(F)cc1)c1nc(Br)c2cccnc2c1O | 0.5 µM | 11.1 µM | 14 µM | 7.2 | > 20 µM | 15 µM | > 20 µM | 80 µM |  |  |  |  |  |  |  | 
O=C(NCc1ccc(F)cc1)c1nc(NCCc2c[nH]c3ccccc23)c2cccnc2c1O | 1 µM | 0.368 µM | 14 µM | 114 |  | 13 µM |  | 42 µM |  |  |  | 12 µM |  |  |  | 
